# Key:
# [1] = tested on: Staphylococcus aureus; assay: Antibacterial activity against Staphylococcus aureus ATCC 29213 after 16 to 18 hrs by CLSI method; type: functional
# Outline: (§1)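 Broth microdilution MIC per CLSI. A single colony from Mueller-Hinton agar is grown overnight in cation-supplemented Mueller-Hinton broth (37 °C, shaking, 18–24 h). Incubation is 37 °C for 16–18 h. MIC is the lowest concentration with no visible growth. Three independent runs, each in duplicate.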
# [2] = tested on: Escherichia coli; assay: Antibacterial activity against Escherichia coli ATCC 25922 after 16 to 18 hrs by CLSI method; type: functional; outline: as §1
# [3] = tested on: Klebsiella pneumoniae; assay: Antibacterial activity against Klebsiella pneumoniae ATCC BAA-1705 after 16 to 18 hrs by CLSI method; type: functional; outline: as §1
# [4] = tested on: Acinetobacter baumannii; assay: Antibacterial activity against Acinetobacter baumannii BAA-1605 after 16 to 18 hrs by CLSI method; type: functional; outline: as §1
# [5] = tested on: Pseudomonas aeruginosa; assay: Antibacterial activity against Pseudomonas aeruginosa ATCC 27853 after 16 to 18 hrs by CLSI method; type: functional; outline: as §1
# [6] = tested on: Mycolicibacterium fortuitum; assay: Antimycobacterial activity against Mycobacterium fortuitum by pesto blue-dye based broth microdilution assay; type: functional
# [7] = tested on: Mycobacteroides chelonae; assay: Antimycobacterial activity against Mycobacterium chelonae by pesto blue-dye based broth microdilution assay; type: functional
# [8] = tested on: Mycobacteroides abscessus; assay: Antimycobacterial activity against Mycobacterium abscessus by pesto blue-dye based broth microdilution assay; type: functional
# [9] = tested on: Mycobacterium tuberculosis; assay: Antimycobacterial activity against Mycobacterium tuberculosis H37Rv ATCC 27294 after 7 days by pesto blue-dye based broth microdilution assay; type: functional; conditions: H37Rv ATCC 27294, 168 h
# Outline: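 Broth microdilution in Middlebrook 7H9 with 10% ADC-Tween-80 (0.2% glycerol, 0.05% Tween-80). Compound is added from 10 mg/mL DMSO stocks as two-fold dilutions, 64–0.5 mg/L. Plates are incubated 7 days at 37 °C and read with PrestoBlue resazurin dye. MIC is the lowest concentration inhibiting visible growth, three replicates in duplicate.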
# [10] = Cytotoxicity against African green monkey Vero cells after 72 hrs by MTT assay; type: cell-based; conditions: chlorocebus sabaeus
# Outline: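 Vero cells are seeded at ~10³ per well and held 24 h at 37 °C, 5% CO₂. Compound at 100–5 mg/L is then added for 72 h. MTT is added at […], and formazan is dissolved in DMSO and read at 540 nm. CC50 is the lowest concentration giving 50% loss of viability. Doxorubicin is the positive control. Triplicate experiments.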
# [11] = Selectivity index, ratio of CC50 for African green monkey Vero cells to MIC for Staphylococcus aureus ATCC 29213; type: toxicity; conditions: read-out: Selectivity Index
# Outline: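 Selectivity index is calculated as the Vero CC50 divided by the MIC against S. aureus ATCC 29213. CC50 comes from a 72 h MTT assay at 100–5 mg/L. MIC comes from CLSI broth microdilution at ~10⁶ CFU/mL, 37 °C, 16–18 h.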
# [12] = tested on: Staphylococcus aureus; assay: Antibacterial activity against methicillin-sensitive Staphylococcus aureus ATCC 29213 by CLSI method; type: functional
# Outline: (§2)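 Broth microdilution to CLSI. A single colony from Mueller-Hinton agar is grown overnight in cation-supplemented MHB at 37 °C with shaking, 18–24 h. Levofloxacin is the reference. MIC is the lowest concentration with no visible growth, from three independent runs in duplicate.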
# [13] = tested on: Staphylococcus aureus; assay: Antibacterial activity against methicillin-resistant Staphylococcus aureus NR119 by CLSI method; type: functional; outline: as §2
# [14] = tested on: Staphylococcus aureus; assay: Antibacterial activity against methicillin-resistant Staphylococcus aureus NR10129 by CLSI method; type: functional; outline: as §2
# [15] = tested on: Staphylococcus aureus; assay: Antibacterial activity against methicillin-resistant Staphylococcus aureus NR10198 by CLSI method; type: functional; outline: as §2
# [16] = tested on: Staphylococcus aureus; assay: Antibacterial activity against methicillin-resistant Staphylococcus aureus NR10192 by CLSI method; type: functional; outline: as §2
# [17] = tested on: Staphylococcus aureus; assay: Antibacterial activity against methicillin-resistant Staphylococcus aureus NR10186 by CLSI method; type: functional; outline: as §2
# [18] = tested on: Staphylococcus aureus; assay: Antibacterial activity against methicillin-resistant Staphylococcus aureus NR10193 by CLSI method; type: functional; outline: as §2
# [19] = tested on: Staphylococcus aureus; assay: Antibacterial activity against methicillin-resistant Staphylococcus aureus NR10194 by CLSI method; type: functional; outline: as §2
# [20] = tested on: Staphylococcus aureus; assay: Antibacterial activity against methicillin-resistant Staphylococcus aureus NR10191 by CLSI method; type: functional; outline: as §2
# [21] = tested on: Staphylococcus aureus; assay: Antibacterial activity against vancomycin-resistant Staphylococcus aureus VRS1 by CLSI method; type: functional; outline: as §2
# [22] = tested on: Staphylococcus aureus; assay: Antibacterial activity against vancomycin-resistant Staphylococcus aureus VRS4 by CLSI method; type: functional; outline: as §2
# [23] = tested on: Staphylococcus aureus; assay: Antibacterial activity against vancomycin-resistant Staphylococcus aureus VRS12 by CLSI method; type: functional; outline: as §2
# [24] = tested on: Escherichia coli; assay: Antibacterial activity against Escherichia coli ATCC 25922 after 16 to 18 hrs in presence of PMBN by CLSI method; type: functional
# Outline: (§3)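 MIC per CLSI broth microdilution with compound combined with a sub-lethal level of polymyxin B nonapeptide. Inoculum is ~10⁶ CFU/mL in cation-supplemented Mueller-Hinton broth. Incubation is 37 °C for 16–18 h. MIC is read as the absence of visible growth. Three independent runs, each in duplicate.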
# [25] = tested on: Acinetobacter baumannii; assay: Antibacterial activity against Acinetobacter baumannii BAA-1605 after 16 to 18 hrs in presence of PMBN by CLSI method; type: functional; outline: as §3
Compound,MIC [1] [µg/mL],MIC [2] [µg/mL],MIC [3] [µg/mL],MIC [4] [µg/mL],MIC [5] [µg/mL],MIC [6] [µg/mL],MIC [7] [µg/mL],MIC [8] [µg/mL],MIC [9] [µg/mL],CC50 at 72 h [10] [µg/mL],selectivity ratio [11],MIC [12] [µg/mL],MIC [13] [µg/mL],MIC [14] [µg/mL],MIC [15] [µg/mL],MIC [16] [µg/mL],MIC [17] [µg/mL],MIC [18] [µg/mL],MIC [19] [µg/mL],MIC [20] [µg/mL],other results
N#Cc1ccc(/C=C/c2nc3ccccc3c(=O)n2-c2cccc(OCc3cn(Cc4ccccc4)nn3)c2)cc1,0.5,> 64,> 64,> 64,> 64,> 64,> 64,> 64,> 64,20,40,1,2,2,2,1,2,2,1,1,MIC [21]: 32 µg/mL; MIC [22]: 2 µg/mL; MIC [23]: 2 µg/mL; MIC [24]: > 64 µg/mL; MIC [25]: > 64 µg/mL
N#Cc1ccc(/C=C/c2nc3ccccc3c(=O)n2-c2cccc(OCc3cn(Cc4ccc([N+](=O)[O-])cc4)nn3)c2)cc1,2,> 64,> 64,> 64,> 64,> 64,> 64,> 64,> 64,,,,,,,,,,,,
COc1ccc(Cn2cc(COc3cccc(-n4c(/C=C/c5ccc(C#N)cc5)nc5ccccc5c4=O)c3)nn2)cc1,0.5,> 64,> 64,> 64,> 64,> 64,> 64,> 64,> 64,,,,,,,,,,,,
N#Cc1ccc(/C=C/c2nc3ccccc3c(=O)n2-c2cccc(OCc3cn(-c4cccc(Cl)c4)nn3)c2)cc1,0.5,> 64,> 64,> 64,> 64,> 64,> 64,> 64,> 64,40,80,0.5,0.5,0.5,0.5,0.5,0.5,1,0.5,1,MIC [21]: 32 µg/mL; MIC [22]: 0.5 µg/mL; MIC [23]: 2 µg/mL; MIC [24]: > 64 µg/mL; MIC [25]: > 64 µg/mL
N#Cc1ccc(/C=C/c2nc3ccccc3c(=O)n2-c2cccc(OCc3cn(Cc4cccc(Br)c4)nn3)c2)cc1,0.5,> 64,> 64,> 64,> 64,> 64,> 64,> 64,> 64,,,,,,,,,,,,
